Our source for the IC50, EC50 and ED50 values is ChEMBL document CHEMBL1130337 (J Med Chem, 1997).

As a reminder, the IC50 is the concentration needed to halve the response being measured. A high value points to lower potency. A word on the EC50: it is the concentration that produces a half-maximal response. Read a low EC50 as higher potency in that assay. What is called ED50 is the midpoint of the dose-response relation.

Test [1] in a line: Inhibitory concentration against ACPD-sensitive radioligand [3H]glutamate binding to Group II Metabotropic glutamate receptor in rat forebrain membranes. The class given is cell membranes, Membrane. An outline of the steps:
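Rat forebrain membranes; displacement of ACPD-sensitive [3H]glutamate binding (10 nM radioligand).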

Another test concerns the target Glutamate NMDA receptor. In words: Inhibitory concentration against radioligand [3H]CGS-19,755 binding to N-methyl-D-aspartate glutamate receptor in rat forebrain membranes. The class given is cell membranes, Membrane. An outline of the steps: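 Rat forebrain membranes; displacement of [3H]CGS19755 (10 nM) binding. Compounds screened at concentrations up to 100 µM (triplicate analysis at 1, 10 and 100 µM).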

Test [2] is filed under the species Rattus norvegicus. As to the kind of experiment: Compound was evaluated by measuring the ability to influence forskolin-stimulated cAMP formation in adult rat cerebral cortical slices. The class given is functional. In a few lines: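 Adult rat cerebral cortical slices; cAMP formation stimulated with forskolin (30 µM), and suppression of that cAMP formation measured. EC50 values derived from concentration-response curves.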
(Changes in cAMP serve as a functional read-out for many G protein-coupled receptors.)

In test [3] the target is Glutamate receptor ionotropic, kainate. As to the kind of experiment: Inhibitory concentration against radioligand [3H]-Kainate binding to Ionotropic glutamate receptor kainate in rat forebrain membranes. The format is cell membranes, Membrane. In a few lines: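 Rat forebrain membranes; displacement of [3H]kainate (5 nM) binding. Compounds screened at concentrations up to 100 µM (triplicate analysis at 1, 10 and 100 µM).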

The species named for test [4] is Rattus norvegicus. In words: Compound was evaluated by measuring the ability to influence stimulated basal [3H]-IP formation in adult rat cerebral cortical slices. The format is functional. An outline of the steps:
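Rat cerebral cortical slices labeled for [3H]phosphoinositide hydrolysis; accumulation of tritiated inositol monophosphates ([3H]IP) measured against basal levels. Concentrations tested up to 300 µM.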

For test [5], the target named is Glutamate receptor ionotropic, AMPA (Rattus norvegicus, UniProt P19490+P19491+P19492+P19493). As to the kind of experiment: Inhibitory concentration against radioligand [3H]AMPA binding to Ionotropic glutamate receptor AMPA in rat forebrain membranes. The class given is cell membranes, Membrane.
The species entered for test [6] is Mus musculus. In words: Oral effective dose evaluated in mice by mouse limbic seizure assay. The format is functional, Limbic system. An outline of the steps: (§1)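 Male NIH Swiss mice (20-25 g) given test drug ip or po 30 min before unilateral intracerebral 1S,3R-ACPD (400 nmol), injected 2 mm lateral to bregma at 3.7 mm depth. Scored as the number of animals showing limbic seizures (clonic forelimb contractions, rearing, falling) during the observation period. ED50 in mg/kg.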

Test [7] is filed under the species Mus musculus. In words: Oral effective dose was evaluated in mice by automated elevated plus-maze assay. The format is functional. In a few lines:
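Male NIH Swiss mice (20-35 g), acclimated ≥3 days on a 12 h light/dark cycle, dosed 30 min before a 5-min test on an automated elevated plus maze. Mice started on the closed platform; closed arm, open arm and nosepoke counts recorded. Dose-response for open arm activity gives the ED50 (mg/kg).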

In test [8] the test system is Mus musculus. As to the kind of experiment: Intraperitoneal effective dose evaluated in mice by mouse limbic seizure assay. The format is functional, Limbic system. An outline of the steps: as §1

In the case of `N[C@H](C(=O)O)[C@H]1C[C@@H]1C(=O)O`, the results for the IC50 (in [1]; at Glutamate NMDA receptor; in [3]) were 454 nM, above 100 µM and above 100 µM, respectively. Moreover, the EC50 is 1100 nM in the test listed under Rattus norvegicus [2] (Rattus norvegicus) and 25.4 µM in the test listed under Rattus norvegicus [4].
For the molecule `N[C@]1(C(=O)O)CC[C@H]2[C@H](C(=O)O)[C@H]21` (racemic), the 50% inhibitory concentration (IC50) in test [1] is above 100000 nM; in [5], above 100 µM; at Glutamate NMDA receptor, 62.4 µM; in test [3] it was above 100 µM.
In the case of `N[C@@]1(C(=O)O)CC[C@H]2[C@H](C(=O)O)[C@H]21` (racemic), the IC50 in [1] stood at 318 nM. In addition, the EC50 in the test filed under Rattus norvegicus [2] was 86 nM.
Molecule `N[C@@]1(C(=O)O)CC[C@H]2[C@H](C(=O)O)[C@H]21` (stereo in doubt; (+)-9) registered an IC50 in test [1] of 180 nM. Further, the ED50 in the test filed under Mus musculus [6] was determined as 45.6 mg/kg; in the test filed under Mus musculus [7], 0.5 mg/kg; with Mus musculus [8], 17 mg/kg. For the same molecule, the EC50 was 55 nM in the test listed under Rattus norvegicus [2] and above 300 µM in the test filed under Rattus norvegicus [4].
Turning to `N[C@@]1(C(=O)O)CC[C@H]2[C@H](C(=O)O)[C@H]21` (stereo in doubt; (-)-9), the IC50 in test [1] was above 100000 nM; in test [5] it was above 100 µM; at Glutamate NMDA receptor, above 100 µM; in test [3], above 100 µM. The molecule further showed an EC50 in the test listed under Rattus norvegicus [2] above 300000 nM. Moreover, in the test on Mus musculus [8], the ED50 was above 100 mg/kg.
